Screens (PubChem)
Shown is part of a subset that was picked to be rich in hits.
ABCB1 block = ABCB1 efflux pump inhibitors, primary screen, cell-based, multiplex, flow cytometry, ABCG2 counter-screen | CCRF-Adr cells, JC-1 efflux | inhibition, % at 6.6 µM | hit rate 0.067% among 190,000; in the data active = inhibition above about 40%;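 note: 0% = vehicle and 100% = reference inhibitor; higher value means more JC-1 retained so stronger ABCB1 efflux block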
Lmaj promast = Leishmania major promastigote growth inhibition, primary screen; Leishmania major promastigotes, resazurin fluorescence viability; inhibition, % at 10 µM; hit rate 9% among 200,000; AID 1063, 2008;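 note: promastigotes grown with compound for 44 hours at 28 °C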
ABCG2 inh = ABCG2 efflux pump inhibitors, primary screen, multiplex with ABCB1, IgMXP3 cells, flow cytometry; inhibition, % at 6.6 µM; hit rate 0.1% among 190,000; Broad substrate specificity ATP-binding cassette transporter ABCG2 (Homo sapiens), Q9UNQ0; JC-1 efflux;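 active = inhibition above 80%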;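 note: 0% = DMSO and 100% = nicardipine control wells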
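test system = two drug-resistant human cell lines, ABCG2 and ABCB1 | amount = 3 million cells/mL final, two lines in 1:1 ratio | reagent = JC-1 transporter substrate | doses = one concentration, 6.6 µM final | incubation = 10 min at 25 °C | signal = flow cytometric JC-1 green MFI at 530 nm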
PKD1 kinase inh = inhibitors of human PKD1 kinase, biochemical, fluorescence polarization; Serine/threonine-protein kinase D1 (Homo sapiens), Q15139; PKD1 kinase fluorescence polarization assay; inhibition, % (test concentration not listed); hit rate 0.056% among 200,000
GSH bead fluor = compound fluorescence on glutathione beads, profiling panel, artefact control, biophysical, 488/530 nm, flow cytometry; AID 1776, 2009; GSH beads flow cytometry, compound fluorescence 488/530 nm; active compounds read high; fluorescence (KMESF) at 10 µM; hit rate 0.25% among 190,000; in the data active = fluorescence above about 89;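 note: glutathione beads carrying GST-tagged Bcl family fusion proteins plus one bare bead set; values are compound well signal with DMSO vehicle wells as background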
Avidin fluor = green autofluorescence of compounds with avidin beads – biophysical, 488/530 nm, flow cytometry, artefact control, profiling panel; compound fluorescence 488/530 nm; active compounds read high; fluorescence (KMESF) at 10 µM; hit rate 0.38% among 220,000; AID 1775, 2009; in the data active = fluorescence above about 47
Active calls of the source: *; nt = no result given. Cut-off read from the data, not from the text of the source, unless noted: active = inhibition above about 50%; inactive = the rest.

SMILES	ABCB1 block	Lmaj promast	ABCG2 inh	PKD1 kinase inh	GSH bead fluor	Avidin fluor
Cc1ccc2c(C)nc(NC3=NCN(C(C)C)CN3)nc2c1	nt	4.8	nt	-14.9	nt	nt
COc1ccccc1OCCCCNCCO	0.2	-1.3	-1.1	-3.7	31	3
O=c1[nH]c(CSc2nc3ccccc3[nH]2)nc2c1cnn2-c1ccccc1	0.1	69.3*	8.8	-7.5	9	12
COc1ccc(S(=O)(=O)N(C(=O)c2ccco2)c2cc3sc(=O)oc3c3ccccc23)cc1	0.5	98.9*	-1.7	-6.3	8	2
O=c1[nH]nc(-c2ccc(F)cc2)cc1Cc1ccccc1	nt	nt	nt	nt	nt	8
COc1ccc(C(=O)N2CCC(C(=O)Nc3ccc4c(c3)OCO4)CC2)cc1	0.9	52.3*	5.7	-1.7	5	12
O=C(Nc1ccc(Cl)cc1)N(CCCN1CCOCC1)Cc1cccs1	0.3	7.6	8.4	-12.7	22	8
CCOC(=O)CC1(c2ccccc2)CCOC(C)(C)C1 (centres undefined)	0.6	2.5	0.5	-1.1	17	3
O=C(NCC1(c2ccccc2)CCOCC1)c1cccs1	0.6	-0.8	1.3	7.7	18	10
COc1cc(C(=O)NC(=S)Nc2ccc(N3CCCC3)cc2)cc(OC)c1OC	3.5	7.7	47.6	-6.1	10	22
CCCNC(=O)Nc1cc(OCC)c(N2CCOCC2)cc1OCC	1.6	-6.0	41.3	-8.8	22	26
Cc1ccc(C2(c3noc(CN4CCC(c5ccncc5)CC4)n3)CCCC2)cc1	-0.2	50.9*	-0.6	1.7	18	10
N#Cc1c2ccc(O)cc2n2ccccc12	0.3	100.4*	5.2	13.3	9	11
CC(C)=CCN1CCN(C/C(Cl)=C/c2ccccc2)CC1CCO (centres undefined)	nt	nt	nt	nt	nt	5
C=C(C)Cn1c(N2CCC(Cc3ccccc3)CC2)nc2c1c(=O)[nH]c(=O)n2C	3.1	77.7*	35.1	-2.3	21	36
CCNC(=S)NNC(=O)c1cc(Br)cs1	-10.0	4.3	-22.7	-10.3	20	6
COc1ccc(NC(=O)/C(=C/c2ccc3c(c2)OCO3)NC(C)=O)cc1	0.4	70.8*	31.3	-19.2	4	16
CCCc1cc(=O)oc2cc(OCC(=O)NCc3cccs3)ccc12	0.6	70.6*	0.0	-10.6	9	15
Cc1ccc(S(=O)(=O)c2ccc(Cl)cc2)cc1S(=O)(=O)N(C)CC(=O)O	-0.4	-4.0	-4.1	-5.9	12	2
COc1cccc(-n2c(C)nc3cc(C(=O)O)ccc32)c1	-0.1	-8.3	-0.2	-4.1	28	54*
O/N=C/c1cc(Br)ccc1OCc1ccc(F)cc1	nt	99.6*	nt	-16.5	nt	nt
Cc1ccc2ncnc(NCCCN3CCOCC3)c2c1	0.2	4.0	0.2	-0.7	11	11
CCn1c(CNC(=O)COc2ccc(C(C)C)cc2)nnc1SCC(=O)Nc1ccccc1F	2.5	-1.3	23.6	-6.6	12	9
COC(=O)c1ccc(C2Nc3ccc(/C(C)=N/NC(=O)C(OC)c4ccccc4)cc3C3C=CCC32)cc1 (centres undefined)	-1.0	-2.1	-5.1	-1.0	29	4
CCn1c(C)nc2cc(S(=O)(=O)Nc3ccc(C)cc3)ccc21	0.9	3.0	3.1	8.9	28	11
SMILES	ABCB1 block	Lmaj promast	ABCG2 inh	PKD1 kinase inh	GSH bead fluor	Avidin fluor
COCCN(C(=O)Nc1ccccc1)C(C)c1cccnc1 (centres undefined)	2.9	8.7	5.5	-3.1	23	8
CCn1c(SCC(=O)N2c3ccccc3CCc3ccccc32)nc2c1c(=O)n(C)c(=O)n2C	nt	59.9*	nt	-7.2	nt	nt
O=C1CCCC2=C1C(c1cccs1)n1nc(SCc3ccccc3F)nc1N2 (centres undefined)	0.0	91.5*	0.0	-3.5	13	22
Cc1ccc(C(=O)N2CCOCC2)cc1S(=O)(=O)Nc1cccc(C)c1C	0.5	-4.0	15.3	-1.8	26	39
Cc1cc(C(=O)Cn2ncc(Cl)c(Cl)c2=O)c(C)n1CC(F)(F)F	0.2	63.0*	0.7	-4.8	18	10
CNc1nc(SC)nc2ccccc12	-0.5	30.2	-0.1	3.0	19	8
O=C(Nc1nccs1)c1cccc(N2C(=O)C3C4C=CC(C4)C3C2=O)c1 (centres undefined)	0.9	51.4*	16.3	-3.1	5	11
CN1c2ccccc2C(C)(C)C12CC(c1cccc(S(=O)(=O)N3CCCC3)c1)=NO2 (centres undefined)	0.8	72.6*	-1.0	1.2	6	3
COc1cc2[nH]c(=S)n(Cc3ccc(C)cc3)c(=O)c2cc1OC	0.6	-0.4	7.9	-12.5	24	9
CC(C)=NOC(=O)c1ccc(-c2ccccc2)cc1	-0.1	33.1	1.0	-12.1	8	13
CCOC(=O)c1sc(Nc2nc3c(OC)cccc3s2)cc1C	0.2	69.0*	-2.5	-9.3	15	6
CCC(C)(C)n1nnnc1C(c1ccccc1)N1CCc2ccccc2C1 (centres undefined)	1.0	76.8*	7.7	1.7	11	10
O=c1c2[nH]c3ccc(Br)cc3c2ncn1Cc1ccncc1	nt	nt	nt	nt	nt	2
CC1Cc2ccccc2N1CC(=O)NC(=O)NC1CCCC1 (centres undefined)	0.9	97.5*	1.9	-0.6	10	13
Cc1cnc(CN2CCc3c([nH]c4ccccc34)C2C2CCCCC2)[nH]1 (centres undefined)	0.7	53.8*	4.5	-0.5	16	11
CCOC(=O)c1sc2nc3c(SCCC#N)cc(C(=O)c4cc(F)ccc4O)cn3c(=O)c2c1C	-0.1	63.3*	-0.9	-2.6	9	12
COc1ccc(Br)cc1/C=N/NC(=O)CN1CCN(Cc2ccccc2)CC1	nt	nt	nt	nt	nt	7
